From ChEMBL document CHEMBL4004810, “Pharmacokinetics of the Individual Major Components of Polymyxin B and Colistin in Rats” (J Nat Prod, 2017) come the findings set out here.

A short description of data set [1]: Clearance in Sprague-Dawley rat at 4 mg/kg, iv administered as single bolus cassette dose by UPLC-MS/MS analysis. It is filed as ADME, organism-based. Conditions: in vivo.
A short description of data set [2]: Protein binding in rat plasma up to 10 ug/ml after 2 hrs by LC-MS/MS based ultrafiltration method. Particulars: read-out: PPB (converted).
Data set [3] is described as follows: Plasma concentration in Sprague-Dawley rat at 0.8 mg/kg, iv administered as single bolus dose after 360 mins by LC-MS/MS analysis. The format is ADME, organism-based. Summed up: (§1)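 Jugular vein (dosing) and carotid artery (sampling) cannulated rats, recovered one day; 4 groups, n = 4, each given a 0.8 mg/kg iv bolus of one component. Blood sampled predose and at 10–360 min; urine collected in chilled metabolic cages over 0–6 h and 6–24 h. Plasma and urine quantified by LC-MS/MS (calibration 0.1–8.0 mg/L); parameters by noncompartmental analysis.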

Data set [4] in a line: Total clearance in Sprague-Dawley rat at 0.8 mg/kg, iv administered as single bolus dose by LC-MS/MS analysis. It is filed as ADME, organism-based. Conditions: in vivo. Summed up:
as §1

Data set [5] can be described thus: Volume of distribution in Sprague-Dawley rat at 0.8 mg/kg, iv administered as single bolus dose by LC-MS/MS analysis. Conditions: in vivo. It is filed as ADME, organism-based. Summed up:
as §1

Data set [6] is described as follows: Elimination half life in Sprague-Dawley rat at 0.8 mg/kg, iv administered as single bolus dose by LC-MS/MS analysis. It is filed as ADME, organism-based. Conditions: in vivo, read-out: beta t1/2. Put shortly: as §1
Data set [7] is described as follows: AUC (0 to infinity) in Sprague-Dawley rat at 0.8 mg/kg, iv administered as single bolus dose by LC-MS/MS analysis. Conditions: in vivo. The format is ADME, organism-based. More on the design: dose 0.8 mg/kg, route intravenous, time infinity. Summed up:
as §1

Data set [8] is described as follows: Drug recovery in Sprague-Dawley rat urine at 0.8 mg/kg, iv administered as single bolus dose by LC-MS/MS analysis. Particulars: read-out: Drug recovery. The format is ADME, organism-based. Summed up: as §1
Data set [9] can be described thus: Protein binding in Sprague-Dawley rat plasma at 5 mg/L after 30 mins by ultracentrifugation based LC-MS/MS method. It is filed as ADME, cell-free. Particulars: read-out: PPB (converted). Put shortly:
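Drug-free rat plasma spiked with 5 mg/L component in triplicate, incubated 30 min at 37 °C, then ultracentrifuged 215000g for 4 h at 37 °C. Two replicates sampled protein-free supernatant, one sampled total resuspension; both measured by LC-MS/MS. % bound = (total − supernatant)/total × 100.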

Data set [10] in a line: Total clearance in Sprague-Dawley rat at 1 mg/kg, iv administered as bolus dose by HPLC analysis. The format is ADME, organism-based. Conditions: in vivo.

Positions of bridges follow the written chain, without caps; N, C: chain ends. Non-standard residues stand in square brackets, D forms with d. Residues, ends and D or L forms follow the SMILES beside them. *: point of attachment. Heptanoyl(6-Me) = CC(C)CCCCC(=O)*; X1 = CC[C@@H](C)CCCCC(=O)*; X2 = CC[C@H](C)CCCCC(=O)*; Octanoyl = CCCCCCCC(=O)*; Dab = NCC[C@H](N)C(=O)O

The clearance is the rate of elimination divided by the concentration. The low end stands for inefficient removal, the high end for efficient removal. As for `CCCCCCCC(=O)N[C@@H](CCN)C(=O)N[C@H](C(=O)N[C@@H](CCN)C(=O)N[C@H]1CCNC(=O)[C@H]([C@@H](C)O)NC(=O)[C@H](CCN)NC(=O)[C@H](CCN)NC(=O)[C@H](CC(C)C)NC(=O)[C@@H](Cc2ccccc2)NC(=O)[C@H](CCN)NC1=O)[C@@H](C)O` (Octanoyl-[Dab]T[Dab][Dab][Dab][dF]L[Dab][Dab]T; lactam 4-C), the clearance in data set [1] is 1.69 mL/min/kg. Further, the fraction unbound at 2 h in [2] was 0.08.

The term Vd denotes the apparent volume that relates the amount in the body to the concentration in plasma or blood. A low value points to little distribution into tissue. What is called AUC(0-inf) is the area under the concentration-time curve extrapolated to infinity. A high value points to high exposure. For `CC[C@@H](C)CCCCC(=O)N[C@@H](CCN)C(=O)N[C@H](C(=O)N[C@@H](CCN)C(=O)N[C@H]1CCNC(=O)[C@H]([C@@H](C)O)NC(=O)[C@H](CCN)NC(=O)[C@H](CCN)NC(=O)[C@H](CC(C)C)NC(=O)[C@@H](Cc2ccccc2)NC(=O)[C@H](CCN)NC1=O)[C@@H](C)O` (X1-[Dab]T[Dab][Dab][Dab][dF]L[Dab][Dab]T; lactam 4-C), the concentration at 6 h in data set [3] amounted to 200 ng/mL. The clearance turned out to be 2.39 mL/min/kg in data set [4] and 1.65 mL/min/kg in data set [1]. In addition, in data set [5], the Vd was 0.21 L/kg. The half-life in data set [6] amounted to 79.5 min. This compound showed an AUC(0-inf) in [7] of 6080 ng·h/mL. Moreover, the dose excreted in data set [8] was found to be 0.13%. Besides, the fraction unbound at 0.5 h, 5 mg/L in data set [9] was 0.177. The fraction unbound at 2 h in data set [2] was 0.08.

In the case of `CC[C@H](C)CCCCC(=O)N[C@@H](CCN)C(=O)N[C@H](C(=O)N[C@@H](CCN)C(=O)N[C@H]1CCNC(=O)[C@H]([C@@H](C)O)NC(=O)[C@H](CCN)NC(=O)[C@H](CCN)NC(=O)[C@H](CC(C)C)NC(=O)[C@@H](CC(C)C)NC(=O)[C@H](CCN)NC1=O)[C@@H](C)O` (X2-[Dab]T[Dab][Dab][Dab][dL]L[Dab][Dab]T; lactam 4-C), the clearance in data set [4] was found to be 2.75 mL/min/kg; in data set [10], 5.1 mL/min/kg. This compound also yielded a Vd in data set [5] of 0.27 L/kg. In addition, the half-life in data set [6] stood at 82 min. In addition, in [7], the AUC(0-inf) is 5020 ng·h/mL. The dose excreted in data set [8] came out at 0.14%. In addition, the fraction unbound at 0.5 h, 5 mg/L in [9] was 0.434.

With `CC(C)CCCCC(=O)N[C@@H](CCN)C(=O)N[C@H](C(=O)N[C@@H](CCN)C(=O)N[C@H]1CCNC(=O)[C@H]([C@@H](C)O)NC(=O)[C@H](CCN)NC(=O)[C@H](CCN)NC(=O)[C@H](CC(C)C)NC(=O)[C@@H](CC(C)C)NC(=O)[C@H](CCN)NC1=O)[C@@H](C)O` [COLISTIN B] ({Heptanoyl(6-Me)}-[Dab]T[Dab][Dab][Dab][dL]L[Dab][Dab]T; lactam 4-C), the clearance is 3.05 mL/min/kg in data set [4] and 5.3 mL/min/kg in data set [10]. This compound gave a volume of distribution (Vd) in data set [5] of 0.37 L/kg. The half-life in [6] amounted to 91.3 min. This compound also showed an AUC(0-inf) in data set [7] of 4600 ng·h/mL. The dose excreted in [8] stood at 0.24%. The fraction unbound at 0.5 h, 5 mg/L in data set [9] was 0.583.

In data set [3], `CC(C)CCCCC(=O)N[C@@H](CCN)C(=O)N[C@H](C(=O)N[C@@H](CCN)C(=O)N[C@H]1CCNC(=O)[C@H]([C@@H](C)O)NC(=O)[C@H](CCN)NC(=O)[C@H](CCN)NC(=O)[C@H](CC(C)C)NC(=O)[C@@H](Cc2ccccc2)NC(=O)[C@H](CCN)NC1=O)[C@@H](C)O` [POLYMYXIN B2] ({Heptanoyl(6-Me)}-[Dab]T[Dab][Dab][Dab][dF]L[Dab][Dab]T; lactam 4-C) yielded a concentration at 6 h of 200 ng/mL. Besides, the results for the clearance in [4] and in [1] were 1.96 mL/min/kg and 1.69 mL/min/kg, respectively. The distribution volume (Vd) in data set [5] worked out at 0.23 L/kg. Also, the half-life in [6] was 94.9 min. In [7], this compound had an AUC(0-inf) of 6930 ng·h/mL. Further, in data set [8], the dose excreted is 0.09%. The fraction unbound at 0.5 h, 5 mg/L in data set [9] was 0.316. In data set [2], the fraction unbound at 2 h is 0.08.
